Shown are actives, neighbours in structure and some others; about 2% of the full set was active somewhere.
DNMT1 inh = inhibitors of human DNMT1; P26358; inhibition (reported as % activation of signal), % at 10 µM; DNMT1 molecular beacon, Hinp1I cleavage, fluorescence; actives 0.83% (n = 360,000); in the data active = inhibition above about 50%
STEP inh = STEP (human) phosphatase inhibition. P54829. recombinant STEP, OMFP fluorogenic substrate, fluorescence. inhibition, % at 20 µM. actives 0.25% (n = 360,000);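 active = inhibition at 20 µM, scaled per plate between control wells, above about 37%, limit read from the data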;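 note: 0% = DMSO with enzyme and substrate and 100% = substrate only without enzyme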
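Assay system: isolated STEP enzyme. Buffer or medium: pH 6.0 Bis-Tris with DTT and Tween 20. Also added: fluorogenic phosphatase substrate OMFP at 25 µM final. Dosing: 20 µM, 1% DMSO. Timing: 20 min reaction, room temperature, in the dark. Measured by: fluorescence intensity, excitation 480 nm, emission 540 nm. Evaluation: normalized % inhibition.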
Scp1 inh = inhibitors of human Scp-1 phosphatase; Q9GZU7; Recombinant Scp1, phosphopeptide, malachite green phosphate absorbance; inhibition, % at 20 µM; actives 0.88% (n = 340,000); AID 493091;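 active = inhibition above about 50% at 20 µM, limit read from the data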;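 note: plate controls were DMSO wells with enzyme for no effect and wells lacking enzyme for full effect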
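System: SCP-1 catalytic domain; Reagent: Phospho 17-mer peptide substrate; Doses: one concentration, 20 µM, with 1.0% DMSO; Incubation: 45 min room-temperature reaction, 5 min colour, 30 min stabiliser; Signal: Phosphate-binding colour reagent, absorbance read at 630 nm.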
Rpn11 block = inhibitors of human proteasome Rpn11; human 26S proteasome, Ub4-pepOG fluorescence polarization; 20S core pre-blocked with epoxomicin; inhibition, % at 20 µM; actives 0.59% (n = 360,000);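 active = inhibition at 20 µM, scaled to each plate's controls, above about 33%, limit read from the data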
LMPTP inh = blocks human LMPTP phosphatase. actives 0.22% (n = 360,000). AID 651560. recombinant LMPTP-A, OMFP fluorogenic substrate, fluorescence intensity. P24666. inhibition, % at 20 µM;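 active = compounds that cut the enzyme signal by at least half of the control window in the single-dose screen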;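 note: plate controls were DMSO wells with enzyme plus substrate for no effect and substrate without enzyme for full effect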
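material = LMPTP-A | quantity = 0.625 nM enzyme | reagent = OMFP substrate, 400 µM final | buffer or medium = Bis-Tris pH 6.0, DTT, detergent | detection = endpoint fluorescence intensity from OMFP dephosphorylation | dosing = single 20 µM dose | read-out basis = % inhibition relative to no-enzyme and uninhibited control wells | control set = no-enzyme and uninhibited controls | timing = 50 min at room temperature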
Scp-1 conf = confirmation of human Scp-1 phosphatase inhibitors; shares compounds with Scp1 inh; recombinant SCP-1 catalytic domain, phosphate release, malachite green absorbance; inhibition, % at 20 µM; actives 61% (n = 2,500); AID 540281;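 note: plate controls were DMSO with enzyme for no effect and buffer wells lacking enzyme for full effect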
MG interference = colorimetric interference in Scp-1 counter-screen; AID 540313; Colorimetric interference counterscreen, malachite green absorbance 630 nm; apparent inhibition (interference), % at 20 µM; 2,500 tested, under 10 active; shares compounds with Scp1 inh;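 note: compounds added after enzyme reaction finished so only phosphate colour detection is probed; plate controls were DMSO wells with completed Scp-1 reaction for no effect and substrate wells lacking enzyme for full effect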
Scp1 DSF = Scp-1 (human) binding by thermal shift. shares compounds with Scp1 inh. Recombinant SCP1, Sypro Orange thermal shift Tm. thermal shift relative to vanadate control, % at 40 µM. actives 25% (n = 1,500). AID 540329;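 active = substances whose mean melting-temperature shift, as a percentage of the reference inhibitor's shift, reaches about 5.3%, limit read from the data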;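 note: 0% = Tm of DMSO wells and 100% = Tm with sodium orthovanadate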
The depositor's hits bear a star.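 Rule for the calls, unless noted: active = inhibition of at least 30% at 20 µM; inactive = the rest.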

Cc1ccc2nc(C)c(C(=O)NN=C3CCN(C)CC3)n2c1 was read as DNMT1 inh -2, STEP inh 1, Scp1 inh -4, Rpn11 block 2 and LMPTP inh -6.
For O=C1OC(c2ccc(F)cc2)=N/C1=C\C=C/c1ccccc1 the results were DNMT1 inh 0, STEP inh 2, Scp1 inh -4, Rpn11 block -1 and LMPTP inh 0.
`Cn1c(SCC(=O)NCc2ccco2)nnc1-c1ccccc1` gave DNMT1 inh 1, STEP inh 1, Scp1 inh -3, Rpn11 block -9 and LMPTP inh 0.
O=C(CSc1nnc(-c2ccc(S(=O)(=O)N3CCCC3)cc2)o1)NCc1ccco1 was read as DNMT1 inh 10, STEP inh -2, Scp1 inh 62*, Rpn11 block -3, LMPTP inh 1, Scp-1 conf 43*, MG interference -17 and Scp1 DSF -6.
`Cc1ccc(C(=O)N2CCC2(C)C(=O)NC(C)C)cc1` (stereo unspecified) gave DNMT1 inh -3, STEP inh -2, Rpn11 block 2 and LMPTP inh -1.
Screening Nc1cccc2nsnc12 returned DNMT1 inh -21, STEP inh 1, Scp1 inh 15, Rpn11 block 7 and LMPTP inh 0.
`Cc1c(C(=O)O)sc2nc(CSc3ncc(C(F)(F)F)cc3Cl)[nH]c(=O)c12` gave DNMT1 inh 11, STEP inh 5, Scp1 inh 97*, Rpn11 block 0, LMPTP inh 0, Scp-1 conf 49*, MG interference -16 and Scp1 DSF -1.
For CCCCc1c(-c2ccccc2OC)ncn1CCc1ccccc1Cl the results were LMPTP inh 1.
`COCCOC(=O)c1cc(C(=O)c2cc(Cl)ccc2O)coc1=N` gave DNMT1 inh -3, STEP inh 0, Scp1 inh 55*, Rpn11 block 4, LMPTP inh -1, Scp-1 conf -11 and MG interference -16.
For Cc1cccc(C(=O)Oc2c(Br)cc(Br)cc2/C=N/NC(=O)c2ccncc2)c1 the results were DNMT1 inh 1, STEP inh 0, Scp1 inh -7, Rpn11 block 4 and LMPTP inh 0.
`CCN(C[C@H]1N[C@@](CC)(C(=O)OC)[C@H]2C(=O)N(Cc3ccccc3)C(=O)[C@@H]12)C(=O)C1CCCCC1` gave DNMT1 inh 2, STEP inh -3, Scp1 inh -11, Rpn11 block -6 and LMPTP inh -1.
Screening CC(C)Oc1ccc(C(=O)NC2(C(F)(F)F)NC(=O)N(CCCc3ccccc3)C2=O)cc1 (stereo unspecified) returned DNMT1 inh -11, STEP inh -4, Scp1 inh -16, Rpn11 block 8 and LMPTP inh 2.
Screening O=S1(=O)CC(N2CCCC2)CN1Cc1cn(Cc2ccc(F)cc2)nn1 (stereo unspecified) returned LMPTP inh 0.
`Cc1ccccc1Cn1nc(C)c(NC(=O)C2c3ccccc3Oc3ccccc32)c1C` gave DNMT1 inh 33, STEP inh -11, Scp1 inh 3, Rpn11 block 6 and LMPTP inh -1.
CCc1nn(CC(=O)NC2CCN(Cc3ccccc3)CC2)c(=O)c2cc3cc(F)ccc3n12 was read as DNMT1 inh 30, STEP inh -2, Scp1 inh -5, Rpn11 block -2 and LMPTP inh 0.
`COCCN(C(=O)COC(=O)Cc1coc2cc3c(cc12)CCC3)c1c(N)n(Cc2ccccc2)c(=O)[nH]c1=O` gave DNMT1 inh 31, STEP inh 24, Scp1 inh 67*, Rpn11 block -6, LMPTP inh 18, Scp-1 conf 55*, MG interference -22 and Scp1 DSF -25.
Screening O=C(CCN1C(=O)/C(=C/c2ccc(F)cc2)SC1=S)Nc1cc([N+](=O)[O-])ccc1O returned DNMT1 inh 1, STEP inh 15, Scp1 inh 64*, Rpn11 block 6, LMPTP inh 13, Scp-1 conf 50*, MG interference -15 and Scp1 DSF 7.2*.
For NC(=O)C1CCN(C(=O)CCc2nc3sc4c(c3c(=O)[nH]2)CCCC4)CC1 the results were DNMT1 inh 35, STEP inh 4, Scp1 inh 58*, Rpn11 block 28, LMPTP inh 5, Scp-1 conf 62*, MG interference -14 and Scp1 DSF 2.
CC(C)c1ccc(NS(=O)(=O)c2ccc3c(c2)oc(=O)n3C)cc1 was read as DNMT1 inh -1, STEP inh 0, Scp1 inh -13, Rpn11 block 2, LMPTP inh 1, Scp-1 conf -20 and MG interference -23.
CSCCNC(=O)C1(C)CCN1C(=O)C/C=C/c1ccccc1 (stereo unspecified) was read as DNMT1 inh 1, STEP inh -5, Rpn11 block -12 and LMPTP inh 7.
For CCOc1ccccc1NC(=O)C1=C(C)NC(=S)NC1c1cccs1 (stereo unspecified) the results were DNMT1 inh 3, STEP inh 0, Scp1 inh 64*, Rpn11 block 10, LMPTP inh -2, Scp-1 conf -10 and MG interference -11.
NC(=N\N=Cc1ccccc1)/C(N)=N/N=Cc1ccccc1 was read as DNMT1 inh 5, STEP inh -2, Scp1 inh 5, Rpn11 block 1 and LMPTP inh -2.
`CC1NC(=O)NC1CCCCCC(=O)Nc1ccc(F)cc1` (stereo unspecified) gave DNMT1 inh 3, STEP inh -2, Scp1 inh 13, Rpn11 block 0, LMPTP inh 0, Scp-1 conf -18 and MG interference -15.
`COC(=O)C1CCN(S(=O)(=O)c2c[nH]c(=O)[nH]c2=O)CC1` gave DNMT1 inh 0, STEP inh 2, Rpn11 block 1 and LMPTP inh -1.
For Cc1cc(F)ccc1C(O)c1ncc(-c2ccccc2F)[nH]1 (stereo unspecified) the results were DNMT1 inh 2, STEP inh -3, Rpn11 block -8 and LMPTP inh 3.
For CCOC(=O)Cc1c(-c2cccc(Cl)c2)nc2c3ccccc3ccn12 the results were LMPTP inh 7.

Compound activity from PubChem.
